Reference: ChEMBL document CHEMBL2331331 (J Med Chem, 2013)

Key:
HeLa = experiment: Cytotoxicity against human HeLa cells assessed as growth inhibition after 72 hrs by MTT assay; assay type: functional, cell-based
Outline: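 MTT viability assay with serial inhibitor dilutions for 72 h at 37 °C, then MTT for 2–4 h and OD read at 570 nm. Leukemia lines were seeded at (1–4) × 10⁴ cells/well and lysed with 20% acidified SDS. Adherent lines were seeded at (2–5) × 10³ cells/well, dosed after 24 h and dissolved in DMSO. Triplicate; mean ± SD.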

[1] = molecular target: Vascular endothelial growth factor receptor 2 (Danio rerio, UniProt Q5GIT4); experiment: Inhibition of VEGFR2 in transgenic zebrafish embryo assessed as inhibition of intersegmental vessels formation measured 33 hrs post fertilization by fluorescence microscopic analysis
Outline: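 FLK-1:EGFP transgenic zebrafish embryos, 10 per well, exposed at 28.5 °C from 15 to 31 hpf to compound in fish water at 1.25, 2.5 or 5 μM (diluted from a 10 mmol/L DMSO stock); 0.3% DMSO as vehicle control. Embryos were imaged at 33 hpf, and ISVs above the yolk extension were scored for length. n = 11, mean ± SD, ANOVA.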

[2] = molecular target: T1, Receptor-type tyrosine-protein kinase FLT3 (Homo sapiens, UniProt P36888); experiment: Inhibition of FLT3 (unknown origin)
T1 sequence (P36888 whole entry): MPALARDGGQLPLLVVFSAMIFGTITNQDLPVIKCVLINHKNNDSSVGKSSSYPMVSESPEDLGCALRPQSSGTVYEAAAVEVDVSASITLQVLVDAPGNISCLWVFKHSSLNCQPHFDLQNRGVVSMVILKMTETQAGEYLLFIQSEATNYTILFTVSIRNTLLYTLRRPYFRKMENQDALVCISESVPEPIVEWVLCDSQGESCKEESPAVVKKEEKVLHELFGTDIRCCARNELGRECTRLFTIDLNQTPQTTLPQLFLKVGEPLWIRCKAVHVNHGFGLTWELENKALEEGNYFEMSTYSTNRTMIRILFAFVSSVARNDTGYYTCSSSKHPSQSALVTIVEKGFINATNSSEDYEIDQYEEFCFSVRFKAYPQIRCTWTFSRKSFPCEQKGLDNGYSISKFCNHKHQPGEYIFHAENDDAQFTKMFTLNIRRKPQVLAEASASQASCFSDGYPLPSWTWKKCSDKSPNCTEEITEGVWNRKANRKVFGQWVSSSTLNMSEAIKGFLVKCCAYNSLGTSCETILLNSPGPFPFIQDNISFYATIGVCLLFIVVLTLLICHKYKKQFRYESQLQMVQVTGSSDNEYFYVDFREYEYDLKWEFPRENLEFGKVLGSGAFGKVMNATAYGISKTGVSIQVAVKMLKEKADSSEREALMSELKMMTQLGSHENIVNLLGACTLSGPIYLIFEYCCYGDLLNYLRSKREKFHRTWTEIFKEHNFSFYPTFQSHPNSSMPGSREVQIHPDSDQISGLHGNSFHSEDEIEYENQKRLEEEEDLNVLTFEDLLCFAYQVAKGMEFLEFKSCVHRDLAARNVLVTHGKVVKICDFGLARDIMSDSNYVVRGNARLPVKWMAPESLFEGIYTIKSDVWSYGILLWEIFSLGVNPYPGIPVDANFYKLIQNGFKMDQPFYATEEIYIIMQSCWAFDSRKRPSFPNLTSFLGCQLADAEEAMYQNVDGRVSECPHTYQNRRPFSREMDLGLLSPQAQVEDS

[3] = molecular target: Vascular endothelial growth factor receptor 2 (Homo sapiens, UniProt P35968); experiment: Inhibition of VEGFR2 (unknown origin)
[4] = molecular target: Receptor-type tyrosine-protein kinase FLT3 (Homo sapiens, UniProt P36888, ITD); experiment: Binding affinity to FLT3-ITD mutant (unknown origin)

Vascular endothelial growth factor receptor 2 (Danio rerio, UniProt Q5GIT4), sequence (Q5GIT4 whole entry): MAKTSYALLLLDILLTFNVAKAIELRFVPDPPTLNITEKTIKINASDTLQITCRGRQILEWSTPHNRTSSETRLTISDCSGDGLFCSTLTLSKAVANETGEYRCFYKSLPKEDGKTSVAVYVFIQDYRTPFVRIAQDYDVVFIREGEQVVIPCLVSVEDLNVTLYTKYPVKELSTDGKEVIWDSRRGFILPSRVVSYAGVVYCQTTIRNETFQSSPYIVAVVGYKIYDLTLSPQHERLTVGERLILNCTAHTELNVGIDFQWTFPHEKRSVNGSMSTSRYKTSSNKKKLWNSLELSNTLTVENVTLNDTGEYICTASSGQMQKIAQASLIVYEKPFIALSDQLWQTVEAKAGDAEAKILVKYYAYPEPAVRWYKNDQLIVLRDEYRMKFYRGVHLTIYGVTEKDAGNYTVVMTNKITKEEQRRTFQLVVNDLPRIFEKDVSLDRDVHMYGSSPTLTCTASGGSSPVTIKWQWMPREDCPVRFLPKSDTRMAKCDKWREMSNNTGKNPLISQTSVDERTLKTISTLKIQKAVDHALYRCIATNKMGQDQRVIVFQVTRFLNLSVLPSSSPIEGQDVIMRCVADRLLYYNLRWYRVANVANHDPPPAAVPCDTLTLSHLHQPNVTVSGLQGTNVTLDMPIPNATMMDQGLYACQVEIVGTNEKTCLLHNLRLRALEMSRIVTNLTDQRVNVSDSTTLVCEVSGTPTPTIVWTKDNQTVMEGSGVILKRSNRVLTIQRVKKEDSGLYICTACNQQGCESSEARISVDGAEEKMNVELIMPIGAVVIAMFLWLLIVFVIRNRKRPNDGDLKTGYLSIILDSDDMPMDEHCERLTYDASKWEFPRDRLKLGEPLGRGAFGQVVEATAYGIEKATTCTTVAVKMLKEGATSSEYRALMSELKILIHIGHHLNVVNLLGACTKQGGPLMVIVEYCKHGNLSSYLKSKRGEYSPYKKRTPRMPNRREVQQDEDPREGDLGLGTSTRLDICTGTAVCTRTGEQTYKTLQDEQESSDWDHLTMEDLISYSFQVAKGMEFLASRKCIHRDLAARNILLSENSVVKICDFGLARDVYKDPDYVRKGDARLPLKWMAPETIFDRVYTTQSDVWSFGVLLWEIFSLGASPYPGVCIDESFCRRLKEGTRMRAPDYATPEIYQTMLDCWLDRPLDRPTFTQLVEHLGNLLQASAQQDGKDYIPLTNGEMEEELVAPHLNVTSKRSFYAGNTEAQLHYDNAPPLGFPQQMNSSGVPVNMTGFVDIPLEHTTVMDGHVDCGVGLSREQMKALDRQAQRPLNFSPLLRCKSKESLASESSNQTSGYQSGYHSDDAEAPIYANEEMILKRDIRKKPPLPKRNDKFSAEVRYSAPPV
Vascular endothelial growth factor receptor 2 (Homo sapiens, UniProt P35968), sequence (P35968 whole entry): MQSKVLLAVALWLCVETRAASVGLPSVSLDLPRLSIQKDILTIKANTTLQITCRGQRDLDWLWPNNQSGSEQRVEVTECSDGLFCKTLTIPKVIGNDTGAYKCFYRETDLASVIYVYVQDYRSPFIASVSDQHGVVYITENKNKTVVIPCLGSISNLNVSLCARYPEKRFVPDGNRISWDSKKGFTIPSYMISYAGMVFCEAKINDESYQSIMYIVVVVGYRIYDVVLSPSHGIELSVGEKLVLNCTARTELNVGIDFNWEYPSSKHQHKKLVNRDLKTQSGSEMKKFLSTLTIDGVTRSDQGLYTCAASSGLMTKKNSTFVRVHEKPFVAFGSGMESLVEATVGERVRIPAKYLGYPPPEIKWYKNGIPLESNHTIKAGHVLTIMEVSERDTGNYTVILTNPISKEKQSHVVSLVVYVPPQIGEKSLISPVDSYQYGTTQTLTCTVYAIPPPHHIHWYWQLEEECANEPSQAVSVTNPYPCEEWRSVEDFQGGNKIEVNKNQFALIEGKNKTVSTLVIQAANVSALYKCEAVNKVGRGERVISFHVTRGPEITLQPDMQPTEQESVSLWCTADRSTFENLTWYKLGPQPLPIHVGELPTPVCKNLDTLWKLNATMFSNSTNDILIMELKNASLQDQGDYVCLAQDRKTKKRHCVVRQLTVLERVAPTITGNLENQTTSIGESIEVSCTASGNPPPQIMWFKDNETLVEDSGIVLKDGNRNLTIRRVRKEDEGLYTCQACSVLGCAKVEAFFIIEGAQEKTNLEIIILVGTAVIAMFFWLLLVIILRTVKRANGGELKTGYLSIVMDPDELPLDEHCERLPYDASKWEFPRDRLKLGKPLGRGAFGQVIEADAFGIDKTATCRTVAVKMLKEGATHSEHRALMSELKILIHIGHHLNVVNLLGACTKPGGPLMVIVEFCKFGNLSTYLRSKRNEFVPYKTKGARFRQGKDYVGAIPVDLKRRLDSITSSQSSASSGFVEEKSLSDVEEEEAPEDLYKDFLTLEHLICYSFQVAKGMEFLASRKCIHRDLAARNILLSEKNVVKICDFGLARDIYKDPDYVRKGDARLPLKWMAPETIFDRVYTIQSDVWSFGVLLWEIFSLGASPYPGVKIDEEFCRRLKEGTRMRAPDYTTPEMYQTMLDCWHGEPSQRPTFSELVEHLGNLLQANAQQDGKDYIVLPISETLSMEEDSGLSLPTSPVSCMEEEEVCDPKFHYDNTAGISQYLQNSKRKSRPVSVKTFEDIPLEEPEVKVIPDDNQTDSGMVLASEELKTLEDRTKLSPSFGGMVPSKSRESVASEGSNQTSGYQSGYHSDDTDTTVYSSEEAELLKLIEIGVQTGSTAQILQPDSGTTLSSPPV

IC50 [1] | IC50 [2] | IC50 [3] | Kd [4] | SMILES | IC50 (HeLa)
> 100 µM | – | – | – | O=C(Cc1ccc(C(F)(F)F)cc1)Nc1cccc(Oc2ncnc3[nH]ncc23)c1 | > 10 µM
89.4 µM | – | – | – | O=C(Nc1ccc(F)cc1)Nc1ccc(Oc2ncnc3[nH]ncc23)cc1 | > 10 µM
> 100 µM | – | – | – | O=C(Nc1ccc(Br)cc1)Nc1cccc(Oc2ncnc3[nH]ncc23)c1 | > 10 µM
74.7 µM | – | – | – | O=C(Nc1ccc(Oc2ncnc3n[nH]cc23)cc1)c1ccc(Br)cc1 | > 10 µM
16.6 µM | – | – | – | O=C(Nc1ccc(Oc2ncnc3[nH]ncc23)cc1)Nc1cccc(F)c1 | > 10 µM
> 100 µM | – | – | – | Cc1cccc(NC(=O)Nc2ccc(Nc3ncnc4n[nH]cc34)cc2)c1C | > 10 µM
7.73 µM | – | – | – | CC(C)c1cccc(NC(=O)Nc2ccc(Oc3ncnc4n[nH]cc34)cc2)c1 | > 10 µM
82 µM | – | – | – | COc1cccc(NC(=O)Nc2ccc(Oc3ncnc4n[nH]cc34)cc2)c1 | > 10 µM
20.2 µM | – | – | – | O=C(Nc1ccccc1)Nc1ccc(Oc2ncnc3n[nH]cc23)cc1 | > 10 µM
1.2 µM | 0.032 µM | 0.038 µM | 0.91 µM | O=C(Nc1ccc(Oc2ncnc3[nH]ncc23)cc1)Nc1ccc(C(F)(F)F)cc1 | > 10 µM
5.18 µM | – | – | – | O=C(Nc1ccc(Oc2ncnc3n[nH]cc23)cc1)Nc1cc(C(F)(F)F)cc(C(F)(F)F)c1 | > 10 µM
> 100 µM | – | – | – | O=C(Nc1cccc(Oc2ncnc3n[nH]cc23)c1)c1ccc(C(F)(F)F)cc1 | > 10 µM
> 100 µM | – | – | – | O=C(Nc1ccc(Oc2ncnc3n[nH]cc23)cc1)Nc1cccnc1 | > 10 µM
> 100 µM | – | – | – | O=C(NCC1CCCCC1)Nc1ccc(Oc2ncnc3[nH]ncc23)cc1 | > 10 µM
> 100 µM | – | – | – | O=C(Nc1ccc(Nc2ncnc3[nH]ncc23)cc1)Nc1ccc(C(F)(F)F)cc1 | > 10 µM
> 100 µM | – | – | – | O=C(Nc1cccc(Oc2ncnc3[nH]ncc23)c1)c1ccc(Br)cc1 | > 10 µM
> 100 µM | – | – | – | CC(NC(=O)Nc1ccc(Nc2ncnc3[nH]ncc23)cc1)c1ccccc1 (stereo not given) | > 10 µM

IC50 [1] | IC50 [2] | IC50 [3] | Kd [4] | SMILES | IC50 (HeLa)
2.6 µM | – | – | – | CNC(=O)c1cc(Oc2ccc(NC(=O)Nc3ccc(Cl)c(C(F)(F)F)c3)cc2)ccn1 [SORAFENIB] | 4.16 µM
> 100 µM | – | – | – | O=C(Nc1ccc(Oc2ncnc3[nH]ncc23)cc1)Nc1ccc(N2CCOCC2)cc1 | > 10 µM
> 100 µM | – | – | – | O=C(Cc1ccc(Br)cc1)Nc1cccc(Oc2ncnc3n[nH]cc23)c1 | > 10 µM
> 100 µM | – | – | – | O=C(Nc1ccc(Br)cc1)Nc1ccc(Nc2ncnc3n[nH]cc23)cc1 | > 10 µM
98.8 µM | – | – | – | Cc1cccc(NC(=O)Nc2ccc(Oc3ncnc4[nH]ncc34)cc2)c1C | > 10 µM
> 98.2 µM | – | – | – | CC(NC(=O)Nc1ccc(Oc2ncnc3n[nH]cc23)cc1)c1ccccc1 (stereo not given) | > 10 µM
> 100 µM | – | – | – | O=C(Nc1ccc(Oc2ncnc3n[nH]cc23)cc1)NC1CCCCC1 | > 10 µM
74.7 µM | – | – | – | O=C(Cc1ccc(Br)cc1)Nc1ccc(Oc2ncnc3n[nH]cc23)cc1 | > 10 µM
1.05 µM | – | – | 0.0066 µM | O=C(Nc1ccc(Oc2ncnc3[nH]ncc23)cc1)Nc1cccc(C(F)(F)F)c1 | > 10 µM
17.8 µM | – | – | – | O=C(Nc1ccc(Oc2ncnc3n[nH]cc23)cc1)Nc1cccc(OC(F)(F)F)c1 | > 10 µM
> 100 µM | – | – | – | Cn1ncc2c(Oc3ccc(NC(=O)Nc4ccc(C(F)(F)F)cc4)cc3)ncnc21 | > 10 µM
8.46 µM | – | – | – | O=C(Nc1ccc(Oc2ncnc3[nH]ncc23)cc1)Nc1ccc(C(F)(F)F)cc1Cl | > 10 µM
> 100 µM | – | – | – | COc1cccc(NC(=O)Nc2ccc(Nc3ncnc4[nH]ncc34)cc2)c1 | > 10 µM
74.7 µM | – | – | – | O=C(Nc1ccc(Br)cc1)Nc1ccc(Oc2ncnc3[nH]ncc23)cc1 | > 10 µM
> 100 µM | – | – | – | COc1cccc(NC(=O)Nc2ccc(Oc3ncnc4c3cnn4C)cc2)c1 | > 10 µM
> 100 µM | – | – | – | O=C(Nc1ccc(C(F)(F)F)cc1)Nc1cccc(Oc2ncnc3[nH]ncc23)c1 | > 10 µM
